Results filed as inconclusive are left out. The source made the active and inactive calls.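 How the source made its calls: active means fitted half-maximal concentration for caspase signal rise at or below the highest valid tested dose; inconclusive means flat fit at 30 to 70% of control, or poor fit; inactive means the rest.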

Assay [1] has as its system MEF A1-2A-tBid cells, caspase 3/7 luminescence, 3 h. Description: apoptosis induction, A1-2A-tBid fibroblasts – cell-based, tBid as inducer, caspase 3/7 luminescence, dry powder, A1 inhibitor project, dose response (AID 488897). The procedure, abridged: (§1)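 Assay system: Mouse embryonic fibroblasts co-expressing A1-2A-tBid, primed by tBid | Input: 2500 cells per well | Medium: TSA added at seeding | Compound dosing: Dose-response series, pin-transferred | Times: 3 h compound at 37 °C, 1 h reagent at RT | Signal: Caspase-Glo 3/7 luminescence | Measure: Caspase-3/7 activation seen as rise in luminescence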

Test in assay [2]: as above
Conditions: MEF A1-2A-tBid cells, caspase 3/7 luminescence, 3 h; at 150 µM (top of the series). An outline of the steps: as §1

For the compound `Cc1ccc(CS(=O)(=O)c2ncc(Cl)c(C(=O)Nc3nnc(C(C)C)s3)n2)cc1`, in assay [1], the AC50 was > 46 µM (inactive).

In the case of `CCc1cc2c(=O)c(-c3cnn(-c4ccccc4)c3)c(C)oc2cc1OCC(=O)Nc1cccc(C)c1`, the AC50 in assay [1] is > 100 µM (inactive).

For the compound `Cc1cccc(NC(=O)/C(C#N)=C/c2cn(CC(=O)NCc3ccco3)c3ccccc23)c1`, the AC50 in assay [1] is 7.59 µM.

Take `CCOC(=O)CSC1=N/C(=C/c2ccc(-n3cncn3)cc2)C(=O)N1C(C)=O`: the AC50 in assay [1] was 9.07 µM.

Take `Cc1ccc(Sc2c([N+](=O)[O-])c(=O)n(C)c3ccccc23)cc1`: the AC50 in assay [1] was 18.1 µM.

Consider `CC(C)(C)n1nc(-c2ccc(Cl)cc2)c2c(N)ncnc21`, for which, in assay [1], the AC50 is > 150 µM (inactive).

With `O=C(CCl)N=c1sccn1Cc1ccccc1Cl`, in assay [1], the AC50 is 1.93 µM.

As to `Cc1cccc(CS(=O)(=O)c2ncc(Cl)c(C(=O)Nc3nnc(C(C)C)s3)n2)c1`, in assay [1], the AC50 was > 46 µM (inactive).

As to `Cc1c(CCOC(=O)c2ccc(N3CCOCC3)c([N+](=O)[O-])c2)sc[n+]1CC#N`, in assay [1], the AC50 is 16.7 µM.

As for `Cn1c(=NC(=O)CCl)sc2ccccc21`, the AC50 in assay [1] was 3.22 µM.

For the compound `COc1cccc(C(=O)C(C#N)=C(SC)SC)c1`, the concentration at half-maximal activity (AC50) in assay [1] was 2.71 µM.

`Cc1c(C=O)c(C=O)c(C)n1Cc1ccccc1`: the AC50 in assay [1] was 6.11 µM.

Turning to `Nc1nc(F)nc2c1ncn2[C@@H]1O[C@H](CO)[C@@H](O)[C@H]1O`, the half-maximal activity concentration (AC50) in assay [1] is 2.35 µM.

`CC(=O)OC(C)(C)/C=C/C(=O)[C@](C)(O)C1[C@H](O)C[C@@]2(C)C3CC=C4C(C[C@H](O)C(=O)C4(C)C)[C@]3(C)C(=O)C[C@]12C` (stereo partly drawn): in assay [1], the AC50 was > 150 µM (inactive).

`CCc1nnc(NC(=O)c2nc(S(=O)(=O)Cc3ccccc3)ncc2Cl)s1`: in assay [1], the AC50 was > 68 µM (inactive).

On to `COc1ccc(N(C(=O)CCl)C(C(=O)NCCc2ccccc2)c2cccs2)cc1Cl` (stereo not drawn), for which the AC50 in assay [1] is > 150 µM (inactive).

With `C=C1[C@@H](C)[C@H]2[C@H](Cc3ccccc3)NC(=O)[C@]23[C@H](OC(C)=O)/C=C/[C@](C)(O)C(=O)[C@@H](C)C/C=C/[C@H]3[C@@H]1O`, in assay [2], the caspase activation was 0.731% (inactive).

Take `Cc1cc(C(=O)CCl)c(C)n1CCc1ccc(Cl)cc1`: in assay [1], the half-maximal activity concentration (AC50) was 8.01 µM.

`C/C1=C/C(=O)O[C@@H]2C[C@@H](CC[C@H](C)/C=C\CC1)O[C@@](O)(C1CSC(=O)N1)C2` (stereo partly drawn): in assay [1], the AC50 was 0.695 µM.

With `O=C(Oc1cccc(/C=N/Nc2nc(Nc3ccccc3)nc(N3CCOCC3)n2)c1)c1ccco1`, in assay [1], the AC50 was 17.6 µM.

In the case of `CC(=O)N[C@H]1[C@H](O[C@H]2CC[C@@]3(C)C(CC[C@]4(C)C3CC=C3[C@@H]5CC(C)(C)CC[C@]5(C(=O)OC5OCC(O)C(O)C5O)C(O)C[C@]34C)C2(C)C)O[C@H](COC2OCC(O)C(OC3OCC(O)C(O)C3O)C2O)[C@@H](O[C@@H]2O[C@@H](C)[C@H](O)[C@@H](O)[C@H]2O[C@@H]2O[C@@H](C)[C@H](O)[C@@H](O)[C@H]2O)[C@@H]1O` (stereo partly drawn), in assay [1], the AC50 is 12.2 µM.

Turning to `COc1cc(/C=C(/C#N)c2nc3ccccc3[nH]2)ccc1OCC(=O)Nc1ccccc1C(C)C`, the caspase activation in assay [2] was 1.39% (inactive).

As to `C=C1[C@@H](C)[C@H]2[C@H](Cc3ccccc3)NC(=O)[C@]23OC(=O)/C=C\[C@H](O)CCC[C@@H](C)C/C=C/[C@H]3[C@@H]1O`, the AC50 in assay [1] is 12.7 µM.

Broadly, the AC50 is the concentration at which the activity in the assay is half-maximal.

For the origin of these results see PubChem BioAssay AID488897 (Broad Institute, 2010).
